# Reference: ChEMBL document CHEMBL4715780, “Biological evaluation of tetracationic compounds based on two 1,4-diazabicyclo[2.2.2]octane moieties connected by different linkers” (Bioorg Med Chem, 2016)
# Assays:
# Staphylococcus aureus [1] = test: Antibacterial activity against […] Staphylococcus aureus ATCC 25923 assessed as concentration required to inhibit visible growth by CLSI protocol based serial microdilution method; assay type: functional
# Staphylococcus aureus [2] = test: Antibacterial activity against […] Staphylococcus aureus ATCC 25923 assessed as bacterial growth inhibition by CLSI protocol based serial microdilution method; assay type: functional
# Enterococcus faecalis [3] = test: Antibacterial activity against Enterococcus faecalis ATCC 51299 assessed as concentration required to inhibit visible growth by CLSI protocol based serial microdilution method; assay type: functional
# Enterococcus faecalis [4] = test: Antibacterial activity against Enterococcus faecalis ATCC 51299 assessed as bacterial growth inhibition by CLSI protocol based serial microdilution method; assay type: functional
# Pseudomonas aeruginosa [5] = test: Antibacterial activity against Pseudomonas aeruginosa ATCC 9027 assessed as concentration required to inhibit visible growth by CLSI protocol based serial microdilution method; assay type: functional
# Pseudomonas aeruginosa [6] = test: Antibacterial activity against Pseudomonas aeruginosa ATCC 9027 assessed as bacterial growth inhibition by CLSI protocol based serial microdilution method; assay type: functional
# Escherichia coli [7] = test: Antibacterial activity against Escherichia coli ATCC 25922 assessed as concentration required to inhibit visible growth by CLSI protocol based serial microdilution method; assay type: functional
# Escherichia coli [8] = test: Antibacterial activity against Escherichia coli ATCC 25922 assessed as bacterial growth inhibition by CLSI protocol based serial microdilution method; assay type: functional
# Salmonella typhimurium [9] = test: Antibacterial activity against Salmonella enterica ATCC 14028 assessed as concentration required to inhibit visible growth by CLSI protocol based serial microdilution method; assay type: functional, Salmonella enterica subsp. enterica serovar Typhimurium
# Salmonella typhimurium [10] = test: Antibacterial activity against Salmonella enterica ATCC 14028 assessed as bacterial growth inhibition by CLSI protocol based serial microdilution method; assay type: functional, Salmonella enterica subsp. enterica serovar Typhimurium
# Citrobacter freundii [11] = test: Antibacterial activity against Citrobacter freundii ATCC 8090 assessed as concentration required to inhibit visible growth by CLSI protocol based serial microdilution method; assay type: functional
# Citrobacter freundii [12] = test: Antibacterial activity against Citrobacter freundii ATCC 8090 assessed as bacterial growth inhibition by CLSI protocol based serial microdilution method; assay type: functional
# Proteus vulgaris [13] = test: Antibacterial activity against Proteus vulgaris ATCC 6380 assessed as concentration required to inhibit visible growth by CLSI protocol based serial microdilution method; assay type: functional
# Proteus vulgaris [14] = test: Antibacterial activity against Proteus vulgaris ATCC 6380 assessed as bacterial growth inhibition by CLSI protocol based serial microdilution method; assay type: functional
# Candida albicans [15] = test: Antifungal activity against Candida albicans CEMTC 34 assessed as concentration required to inhibit visible growth by CLSI protocol based serial microdilution method; assay type: functional
# In short: (§1)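 Candida albicans grown in Sabouraud dextrose broth with two-fold serial compound dilutions from water stocks; final inoculum about 5 × 10⁵ CFU/mL. Incubated at 37 °C with orbital shaking (580 rpm). MIC is the lowest concentration preventing growth, by absorbance at 595 nm. MFC is the lowest concentration with no visible growth. Duplicates in two separate experiments.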
# Candida albicans [16] = test: Antifungal activity against Candida albicans CEMTC 34 assessed as fungal growth inhibition by CLSI protocol based serial microdilution method; assay type: functional; in short: as §1
# [17] = Cytotoxicity against human MCF7 cells assessed as reduction in cell viability measured after 24 hrs by MTT assay; assay type: cell-based
# In short: (§2)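 HEK293T or MCF-7 cells in IMDM with 10% FBS, seeded at 20,000 per well and grown overnight. Compounds at […] in fresh medium for 24 h at 37 °C, 5% CO₂. MTT then added for 4 h, precipitate dissolved overnight in SDS-HCl, absorbance read at 570 nm. Viability expressed relative to untreated cells, giving CC₅₀. Duplicate wells, at least two independent repeats.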
# [18] = Cytotoxicity against HEK293T cells assessed as reduction in cell viability measured after 24 hrs by MTT assay; assay type: cell-based, HEK-293T; settings: human; in short: as §2
# [19] = Selectivity index, ratio of CC50 for HEK293T cells assessed as reduction in cell viability measured after 24 hrs by MTT assay to MIC for Staphylococcus aureus ATCC 25923 assessed as bacterial growth inhibition by CLSI protocol based serial microdilution method; assay type: toxicity; settings: human, read-out: Selectivity Index
# [20] = Selectivity index, ratio of CC50 for HEK293T cells assessed as reduction in cell viability measured after 24 hrs by MTT assay to MIC for Enterococcus faecalis ATCC 51299 assessed as bacterial growth inhibition by CLSI protocol based serial microdilution method; assay type: toxicity; settings: human, read-out: Selectivity Index
# [21] = Selectivity index, ratio of CC50 for HEK293T cells assessed as reduction in cell viability measured after 24 hrs by MTT assay to MIC for Pseudomonas aeruginosa ATCC 9027 assessed as bacterial growth inhibition by CLSI protocol based serial microdilution method; assay type: toxicity; settings: human, read-out: Selectivity Index
# [22] = Selectivity index, ratio of CC50 for HEK293T cells assessed as reduction in cell viability measured after 24 hrs by MTT assay to MIC for Escherichia coli ATCC 25922 assessed as bacterial growth inhibition by CLSI protocol based serial microdilution method; assay type: toxicity; settings: human, read-out: Selectivity Index
# [23] = Selectivity index, ratio of CC50 for HEK293T cells assessed as reduction in cell viability measured after 24 hrs by MTT assay to MIC for Citrobacter freundii ATCC 8090 assessed as bacterial growth inhibition by CLSI protocol based serial microdilution method; assay type: toxicity; settings: human, read-out: Selectivity Index
# [24] = Selectivity index, ratio of CC50 for HEK293T cells assessed as reduction in cell viability measured after 24 hrs by MTT assay to MIC for Proteus vulgaris ATCC 6380 assessed as bacterial growth inhibition by CLSI protocol based serial microdilution method; assay type: toxicity; settings: human, read-out: Selectivity Index
# [25] = Selectivity index, ratio of CC50 for HEK293T cells assessed as reduction in cell viability measured after 24 hrs by MTT assay to MIC for Candida albicans CEMTC 34 assessed as bacterial growth inhibition by CLSI protocol based serial microdilution method; assay type: toxicity; settings: human, read-out: Selectivity Index
# In short: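 SI = CC₅₀ (HEK293T) / MIC. HEK293T cells were seeded at 20,000/well overnight, then exposed to 10–250 µg/mL in IMDM with 10% FBS for 24 h. MTT was added for 4 h, solubilised with SDS-HCl, and read at 570 nm; duplicates, ≥2 independent runs. MIC came from two-fold dilutions in Sabouraud dextrose broth at ~5 × 10⁵ CFU/mL, 37 °C with shaking, read at 595 nm, in duplicate.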
# Influenza A virus = test: Antiviral activity against Influenza A virus (A/Puerto Rico/8/34 (H1N1) infected in MDCK cells assessed as decrease in viral titer preincubated for 1 hr followed by viral infection and cultivated for 48 hrs followed by supernatant transferred to chicken erythrocyte for 1 hr followed by measuring ability to cause positive hemagglutination; assay type: functional, organism-based; settings: A/Puerto Rico/8/1934(H1N1)
# In short: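 MDCK monolayers in MEM were pre-incubated with compound for 1 h at 37 °C, then infected with 10-fold virus dilutions (10⁻¹–10⁻⁶) and held 48 h at 37 °C, 5% CO₂. Supernatant was mixed with an equal volume of 1% chicken erythrocytes, 60 min at room temperature. Titre was taken from the highest dilution giving full agglutination (log₁₀ EID₅₀). Triplicate per concentration.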
# [26] = Cytotoxicity against MDCK cells assessed as cell death incubated for 48 hrs by MTT assay; assay type: cell-based, Canis lupus familiaris; settings: dog
# [27] = Selectivity index, ratio of CC50 for MDCK cells to EC50 for Influenza A virus (A/Puerto Rico/8/34 (H1N1)) infected in MDCK cells; assay type: toxicity, cell-based; settings: dog, read-out: Ratio CC50/EC50
# In short: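 Ratio of CC₅₀ to EC₅₀, both in MDCK cells, with cytotoxicity run in parallel with the antiviral assay. EC₅₀ is the concentration halving virus production (0.3 log₁₀ EID₅₀ titre drop). It was obtained after 1 h compound pre-incubation, infection, 48 h at 37 °C, and hemagglutination read-out with 1% chicken erythrocytes.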
# [28] = Selectivity index, ratio of CC50 for HEK293T cells assessed as reduction in cell viability measured after 24 hrs by MTT assay to MIC for Salmonella enterica ATCC 14028 assessed as bacterial growth inhibition by CLSI protocol based serial microdilution method; assay type: toxicity; settings: human, read-out: Selectivity Index
SMILES,MBC (Staphylococcus aureus [1]),MIC (Staphylococcus aureus [2]),MBC (Enterococcus faecalis [3]),MIC (Enterococcus faecalis [4]),MBC (Pseudomonas aeruginosa [5]),MIC (Pseudomonas aeruginosa [6]),MBC (Escherichia coli [7]),MIC (Escherichia coli [8]),MBC (Salmonella typhimurium [9]),MIC (Salmonella typhimurium [10]),MBC (Citrobacter freundii [11]),MIC (Citrobacter freundii [12]),MBC (Proteus vulgaris [13]),MIC (Proteus vulgaris [14]),MFC (Candida albicans [15]),MIC (Candida albicans [16]),CC50 at 24 h [17],CC50 at 24 h [18],selectivity ratio at 24 h [19],selectivity ratio at 24 h [20],further results
CCCCCCCCCCCC[N+]12CC[N+](Cc3ccc(C[N+]45CC[N+](CCCCCCCCCCCC)(CC4)CC5)cc3)(CC1)CC2,1.2 µg/mL,0.6 µg/mL,1.6 µg/mL,1.6 µg/mL,12.5 µg/mL,6.3 µg/mL,3.1 µg/mL,1.6 µg/mL,3.1 µg/mL,1.6 µg/mL,3.1 µg/mL,1.6 µg/mL,25 µg/mL,12.5 µg/mL,12.5 µg/mL,12.5 µg/mL,16 µg/mL,16 µg/mL,27,10,selectivity ratio at 24 h [21]: 3; selectivity ratio at 24 h [22]: 10; selectivity ratio at 24 h [23]: 10; selectivity ratio at 24 h [24]: 1; selectivity ratio at 24 h [25]: 1; EC50 (Influenza A virus): 1 µg/mL; CC50 at 48 h [26]: 2.9 µg/mL; selectivity ratio [27]: 3; selectivity ratio at 24 h [28]: 10
CCCCCCCCCCCC[N+]12CC[N+](Cc3cccc(C[N+]45CC[N+](CCCCCCCCCCCC)(CC4)CC5)c3)(CC1)CC2,1.6 µg/mL,0.6 µg/mL,1.6 µg/mL,1.6 µg/mL,3.1 µg/mL,1.6 µg/mL,3.1 µg/mL,1.6 µg/mL,3.1 µg/mL,1.6 µg/mL,3.1 µg/mL,1.6 µg/mL,25 µg/mL,25 µg/mL,12.5 µg/mL,12.5 µg/mL,17 µg/mL,16 µg/mL,27,10,selectivity ratio at 24 h [21]: 10; selectivity ratio at 24 h [22]: 10; selectivity ratio at 24 h [23]: 10; selectivity ratio at 24 h [24]: < 1; selectivity ratio at 24 h [25]: 1; EC50 (Influenza A virus): 1.3 µg/mL; CC50 at 48 h [26]: 8.4 µg/mL; selectivity ratio [27]: 6; selectivity ratio at 24 h [28]: 10
CCCCCCCCCCCC[N+]12CC[N+](CCCCC[N+]34CC[N+](CCCCCCCCCCCC)(CC3)CC4)(CC1)CC2,1.2 µg/mL,0.6 µg/mL,1.6 µg/mL,1.6 µg/mL,6.3 µg/mL,3.1 µg/mL,3.1 µg/mL,1.6 µg/mL,3.1 µg/mL,1.6 µg/mL,3.1 µg/mL,1.6 µg/mL,> 100 µg/mL,> 100 µg/mL,12.5 µg/mL,6.3 µg/mL,7 µg/mL,7.5 µg/mL,13,5,selectivity ratio at 24 h [21]: 2; selectivity ratio at 24 h [22]: 5; selectivity ratio at 24 h [23]: 5; selectivity ratio at 24 h [24]: < 1; selectivity ratio at 24 h [25]: 1; EC50 (Influenza A virus): 2.4 µg/mL; CC50 at 48 h [26]: 9.7 µg/mL; selectivity ratio [27]: 4; selectivity ratio at 24 h [28]: 5
CCCCCCCCCCCC[N+]12CC[N+](CC#CC[N+]34CC[N+](CCCCCCCCCCCC)(CC3)CC4)(CC1)CC2,3.1 µg/mL,1.6 µg/mL,3.1 µg/mL,1.6 µg/mL,12.5 µg/mL,3.1 µg/mL,12.5 µg/mL,63 µg/mL,12.5 µg/mL,6.3 µg/mL,12 µg/mL,6.3 µg/mL,> 100 µg/mL,100 µg/mL,12.5 µg/mL,12.5 µg/mL,23 µg/mL,22 µg/mL,14,14,selectivity ratio at 24 h [21]: 7; selectivity ratio at 24 h [22]: 4; selectivity ratio at 24 h [23]: 4; selectivity ratio at 24 h [24]: < 1; selectivity ratio at 24 h [25]: 2; EC50 (Influenza A virus): > 3 µg/mL; CC50 at 48 h [26]: 4 µg/mL; selectivity ratio [27]: < 1; selectivity ratio at 24 h [28]: 4
CCCCCCCCCCCC[N+]12CC[N+](CCCC[N+]34CC[N+](CCCCCCCCCCCC)(CC3)CC4)(CC1)CC2,1.2 µg/mL,0.6 µg/mL,1.6 µg/mL,1.6 µg/mL,3.1 µg/mL,1.6 µg/mL,3.1 µg/mL,1.6 µg/mL,3.1 µg/mL,1.6 µg/mL,1.6 µg/mL,1.6 µg/mL,> 100 µg/mL,25 µg/mL,6.3 µg/mL,6.3 µg/mL,4 µg/mL,4 µg/mL,7,3,selectivity ratio at 24 h [21]: 3; selectivity ratio at 24 h [22]: 3; selectivity ratio at 24 h [23]: 3; selectivity ratio at 24 h [24]: < 1; selectivity ratio at 24 h [25]: < 1; EC50 (Influenza A virus): > 3 µg/mL; CC50 at 48 h [26]: 6.8 µg/mL; selectivity ratio [27]: < 2; selectivity ratio at 24 h [28]: 3
